Experimental data published in PubChem BioAssay.
Inconclusive results are not listed.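 Rule for the calls, unless noted: active = inhibition over a set limit, the all-compound mean plus 3 SD, in both replicate runs; inconclusive = over that limit in just one replicate run; inactive = at or under that limit in both runs.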

What was measured:
[1] = OD615 S. cerevisiae growth inhibition, permissive medium, pilot counter-assay, permissive growth control for S. cerevisiae lifespan shortening project (AID 705;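 active = growth inhibition above 25% in both replicates, a cutoff set 3 SD above the mean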); details: OD615, 24 h, at 10 µM, stronger effect = higher value
Method in brief: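 assay system = Saccharomyces cerevisiae strain carrying genetically modified DeaD replicative-lifespan system | technique = absorbance (optical density) at 615 nm | buffer or medium = permissive raffinose/galactose medium | timing = cells pre-grown 4 h, then 24 h compound exposure, 30 °C humidified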

[2] = Restrictive medium S. cerevisiae growth inhibition, OD615, pilot screen of yeast lifespan reduction project, restrictive growth control (AID 706;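 active = growth inhibition above a set limit, 3 SD over mean compound inhibition, in both replicates, cut at about 43% in these data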;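 note: modified DeaD lifespan yeast strain shifted to restrictive glucose medium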); details: OD615, 48 h, at 10 µM, stronger effect = higher value
Method in brief: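 System: modified S. cerevisiae. Buffer or medium: CSMM-D glucose medium. Incubation: 4 h pre-growth plus 48 h compound exposure, 30 °C. Detection: absorbance (optical density) measured at 615 nm.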

[3] = viability gain of MRP-1-high H69AR cells under doxorubicin, pilot screen, MRP-1 activator project, CellTiter-Glo, duplicate (AID 807;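 active = viability increase at or above a cutoff of the median across tested compounds plus 3 SD, cut at about 8.5% in these data, passing the limit was not always enough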;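 note: compound pretreatment 18-22 h then 72 h combined with doxorubicin; 0% = doxorubicin alone and 100% = vehicle without doxorubicin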); details: H69AR viability with doxorubicin, CellTiter-Glo luminescence; at 10 µM; stronger effect = higher value
[4] = growth suppression of beta-catenin knockout HCT116, pilot screen, human colon tumor cells (AID 823;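 active = cell viability at or below a set limit in both duplicate runs, the limit being the all-compound median minus 4 SD, cut at about 23% in these data, passing the limit was not always enough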;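 note: 0% = wells killed by 20 µM Hyamine and 100% = untreated DMSO cell wells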); details: CellTiter-Glo, 60 h, at 10 µM, stronger effect = lower value
[5] = growth suppression of PTEN-deleted HCT116, pilot screen, cell-based, HCT116 clonal line, CellTiter-Glo (AID 824;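 active = viability at or below 27.92% in each of two runs, the all-compound median minus 4 SD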;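 note: 0% = 20 µM Hyamine control and 100% = vehicle cell control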); details: 60 h, at 10 µM, stronger effect = lower value
[6] = inhibitors of the yeast RAM network, pilot screen, dse1pr::URA3 reporter, 5-FOA selection (AID 869);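 note: 0% = DMSO wells with no growth and 100% = 10 µM 1-NA-PP1 with full growth; RAM network block rescues cells from 5-FOA so hits raise OD615 growth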; details: S. cerevisiae dse1pr::URA3 5-FOA growth, OD615, 2 d; at 10 µM; stronger effect = higher value; strain carries analog-sensitive mutant Cbk1 kinase
[7] = RAM signaling pathway blockade in yeast – S. cerevisiae, Pdr1DBD-CYC8 efflux-inhibited sensitized strain, primary screen (AID 1298;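 active = RAM network inhibition above 8.4% in each of two replicates, 3 SD over the compound average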;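 note: 0% = DMSO untreated cells without growth and 100% = 10 µM 1-NA-PP1 full growth; higher means more yeast growth rescued from 5-FOA killing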); details: S. cerevisiae cbk1-as DSE1-URA3 strain, 5-FOA growth OD615, 2 d; at 50 µM; stronger effect = higher value

Cc1nc(CC(=O)c2c(C)cc(O)cc2O)cs1
inactive: growth inhibition [1] -12.2% | growth inhibition [2] 1.06% | viability increase [3] 2.92% | viability [4] 90.5% | viability [5] 95.9% | inhibition [6] -0.335% | RAM network inhibition [7] 1.48%

O=C(Nc1ccncc1)c1ccccc1F
inactive: growth inhibition [1] -0.355% | growth inhibition [2] 0.36% | viability increase [3] -3.04% | viability [4] 94.3% | viability [5] 98% | inhibition [6] 1.06% | RAM network inhibition [7] 0.96%

O=P(c1ccccc1)(c1ccccc1)C1CCCO1 (stereo unspecified)
inactive: growth inhibition [1] -10.8% | growth inhibition [2] 8.75% | viability increase [3] 1.36% | viability [4] 97.7% | viability [5] 91.7% | inhibition [6] 2.44% | RAM network inhibition [7] 0.92%

N#CCn1nnc(-c2ccc3c(c2)OCO3)n1
inactive: growth inhibition [1] -5.24% | growth inhibition [2] 3.03% | viability increase [3] 3.41% | viability [4] 98.5% | viability [5] 103% | inhibition [6] 0.46% | RAM network inhibition [7] 0.16%

CCOC(=O)C1CCCN(C(=O)Cc2c(C(=O)O)[nH]c3ccccc23)C1 (stereo unspecified)
inactive: growth inhibition [1] -7.59% | growth inhibition [2] -0.39% | viability increase [3] -0.1% | viability [4] 97.3% | viability [5] 96.9% | inhibition [6] 0.53% | RAM network inhibition [7] 3.59%

N#Cc1nc(-c2ccc(F)cc2)oc1NCc1ccccc1
inactive: growth inhibition [1] -11.9% | growth inhibition [2] 2.85% | viability increase [3] 0.89% | viability [4] 105% | viability [5] 95.7% | inhibition [6] 1.36% | RAM network inhibition [7] 1.07%

CCCN1CCC(N(C)CCc2ccc(OC)c(OC)c2)CC1
inactive: growth inhibition [1] -7.87% | growth inhibition [2] -16.1% | viability increase [3] -0.93% | viability [4] 88.4% | viability [5] 94.5% | inhibition [6] 0.465% | RAM network inhibition [7] 2.37%

CN(C)CCNC(=O)c1cc2cc(Br)ccc2oc1=O
inactive: growth inhibition [1] -22.2% | growth inhibition [2] -8.59% | viability increase [3] -2.26% | viability [4] 81.6% | viability [5] 84.5% | inhibition [6] 0.755% | RAM network inhibition [7] 2.26%

CNS(=O)(=O)c1ccc(Oc2ccc(S(=O)(=O)NC)cc2)cc1
inactive: growth inhibition [1] 2.02% | growth inhibition [2] 2.91% | viability increase [3] -0.17% | viability [4] 86.7% | viability [5] 83.9% | inhibition [6] 2% | RAM network inhibition [7] 3.27%

CCCn1c(N2CCN(Cc3cccc(C)c3)CC2)nc2c1c(=O)[nH]c(=O)n2C
inactive: growth inhibition [1] 5.6% | growth inhibition [2] 2.15% | viability increase [3] -5.06% | viability [4] 89.3% | viability [5] 82.8% | inhibition [6] 1.34% | RAM network inhibition [7] 2.5%

O=C(CCCCn1c(=O)[nH]c2ccccc2c1=O)NCCc1c[nH]c2ccccc12
inactive: growth inhibition [1] -16.7% | growth inhibition [2] -25.8% | viability increase [3] -4.05% | viability [4] 93.5% | viability [5] 93.7% | inhibition [6] 0.945% | RAM network inhibition [7] 4.06%

CCOC(=O)c1[nH]c(C)c(C(=O)OCC)c1C
inactive: growth inhibition [1] -9.48% | growth inhibition [2] 1.48% | viability increase [3] 2.18% | viability [4] 105% | viability [5] 97.5% | inhibition [6] 3.55% | RAM network inhibition [7] 4.06%

CCOC(=O)N(C)OC(=O)Nc1ccc(Cl)c(Cl)c1
inactive: growth inhibition [1] -17.1% | growth inhibition [2] -20.5% | viability increase [3] -0.16% | viability [4] 95.6% | viability [5] 90.8% | inhibition [6] 0.52% | RAM network inhibition [7] 5.93%

Cc1noc(C)c1S(=O)(=O)N(CC(=O)N1CCCC1)c1ccc(C(C)C)cc1
inactive: growth inhibition [1] -1.45% | growth inhibition [2] -1.11% | viability increase [3] -5.13% | viability [4] 83.6% | viability [5] 83% | inhibition [6] 0.4% | RAM network inhibition [7] 4.43%

COc1ccc(S(=O)(=O)N2CCN(C)CC2)cc1C
inactive: growth inhibition [1] -15.1% | growth inhibition [2] -4% | viability increase [3] 1.37% | viability [4] 88.4% | viability [5] 92.1% | inhibition [6] 3.29% | RAM network inhibition [7] 3.02%

CCOC(=O)N1CCN(c2nc(=S)n(-c3ccccc3)c(C)c2C(C)=O)CC1
inactive: growth inhibition [1] 14.8% | growth inhibition [2] 28.8% | viability increase [3] -1.09% | viability [4] 98.8% | viability [5] 101% | inhibition [6] 1.26% | RAM network inhibition [7] 2.67%

Cc1noc(NS(=O)(=O)c2ccc(N3Cc4ccccc4C3=O)cc2)c1C
inactive: growth inhibition [1] -3.04% | growth inhibition [2] 0.35% | viability increase [3] -2.74% | viability [4] 102% | viability [5] 104% | inhibition [6] 1.45% | RAM network inhibition [7] 5.3%

CC1(C)CC(=O)C2=C(C1)OC(N)=C(C#N)C2c1ccc(OC(=O)N2CCOCC2)cc1 (stereo unspecified)
inactive: growth inhibition [1] -8.71% | growth inhibition [2] -10.3% | viability increase [3] -1.1% | viability [4] 100% | viability [5] 105% | inhibition [6] 1.12% | RAM network inhibition [7] 0.1%
